The values below come from ChEMBL document CHEMBL1131033, “Selective endothelin A receptor antagonists. 4. Discovery and structure-activity relationships of stilbene acid and alcohol derivatives” (J Med Chem, 1998).

For the first assay, the target named is T1, Endothelin-1 receptor (Rattus norvegicus) (UniProt P26684).
T1 sequence (whole entry): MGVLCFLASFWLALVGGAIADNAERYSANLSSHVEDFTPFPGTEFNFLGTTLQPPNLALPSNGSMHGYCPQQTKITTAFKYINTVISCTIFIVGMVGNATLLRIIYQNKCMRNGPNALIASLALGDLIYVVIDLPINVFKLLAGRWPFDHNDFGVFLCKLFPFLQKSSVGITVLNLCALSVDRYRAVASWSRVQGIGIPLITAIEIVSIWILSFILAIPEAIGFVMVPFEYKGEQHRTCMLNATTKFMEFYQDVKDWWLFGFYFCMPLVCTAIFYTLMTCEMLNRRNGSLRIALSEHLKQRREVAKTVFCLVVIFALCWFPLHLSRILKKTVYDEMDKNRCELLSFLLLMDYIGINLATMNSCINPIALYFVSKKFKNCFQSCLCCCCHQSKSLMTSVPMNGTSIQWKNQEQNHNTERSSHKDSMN
Briefly: Concentration required to inhibit 50% Et-1 binding to Endothelin A receptor in rat A-10 cells. The class given is cell-based. The settings on record: A10; concentration not given here. Set-up: concentration or dose not given beside the values. In outline:
(§1)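 Rat aortic smooth muscle A10 cells grown to confluence in DMEM with 10% FBS, harvested, and frozen. Nonspecific binding defined with 500 nM unlabeled ET-1. Bound ligand separated by vacuum filtration and gamma-counted. IC50 from curve fitting, usually in duplicate.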
In turn, `COC/C(=C/c1cc(OCc2ccsc2)ccc1C#N)c1ccccc1C` returned an inhibition of less than 20%.

Molecule `Nc1ccc(OCc2ccsc2)cc1/C=C(/C(=O)O)c1ccccc1F` came in with an inhibition of less than 20%.

On to `COc1ccc(C#N)c(/C=C(/C(=O)O)c2ccccc2)c1`, for which the inhibition is less than 20%.

Regarding `COc1ccc(/C(=C\c2cc(OCc3ccsc3)ccc2C#N)C(=O)O)cc1`, the inhibition is less than 20%.

Another assay has as its target T2, Endothelin-1 receptor (Rattus norvegicus, UniProt P26684).
T2 sequence (P26684 whole entry): T1 sequence (whole entry)
Briefly: Concentration required to inhibit 50% Et-1 binding to endothelin A receptor in rat A-10 cells.
Conditions: not given
The format is cell-based, A10. In outline:
as §1
For the molecule `O=C(O)CC/C(=C/c1cccc(OCc2ccccc2)c1)c1ccccc1`, the IC50 stood at 5300 nM.

Consider `O=C(O)/C(=C/c1cc(OCc2ccsc2)ccc1[N+](=O)[O-])c1ccccc1F`, for which the IC50 was 600 nM.

Turning to `N#Cc1ccc(OCc2ccsc2)cc1/C=C(/C(=O)O)c1ccccc1Cl`, the IC50 was determined as 200 nM.

Molecule `O=C(O)/C(=C/c1cccc(OCc2ccccc2)c1)c1ccccc1` came in with an IC50 of 6000 nM.

In turn, `Cc1ccccc1/C(=C\c1cc(OCc2ccsc2)ccc1C#N)CO` registered an IC50 of 300 nM.

Consider `O=C(O)/C(=C/c1cc(OCc2ccsc2)ccc1[N+](=O)[O-])c1c(F)cccc1Cl`, for which the IC50 is 2000 nM.

The molecule `O=[N+]([O-])c1ccc(OCc2ccsc2)cc1/C=C(/CO)c1ccccc1` yielded an IC50 of 1400 nM.

On to `N#Cc1ccc(OCc2ccsc2)cc1/C=C(/C(=O)O)c1ccc2c(c1)OCO2`, for which the IC50 is 200 nM.

For the molecule `O=C(O)/C(=C/c1cc(OCc2ccsc2)ccc1Br)c1ccccc1`, the 50% inhibitory concentration (IC50) amounted to 700 nM.

Molecule `N#Cc1ccc(OCc2ccsc2)cc1/C=C(/CO)c1ccccc1` came in with an IC50 of 800 nM.

Regarding `OC/C(=C/c1cc(OCc2ccsc2)ccc1Br)c1ccccc1`, the IC50 came to 2100 nM.

Consider `O=C(O)/C(=C/c1cc(OCc2ccsc2)ccc1[N+](=O)[O-])c1ccccc1Cl`, for which the IC50 was determined as 1300 nM.

On to `Cc1ccccc1/C(=C\c1cc(OCc2ccsc2)ccc1C#N)C(=O)O`, for which the IC50 is 300 nM.

In turn, `COc1cccc(/C(=C\c2cc(OCc3ccsc3)ccc2C#N)C(=O)O)c1` returned a 50% inhibitory concentration (IC50) of 1100 nM.

`N#Cc1ccc(OCc2ccc3c(c2)OCO3)cc1/C=C(/C(=O)O)c1ccccc1` yielded an IC50 of 1300 nM.

`N#Cc1ccc(OCc2ccsc2)cc1/C=C(/CCC(=O)O)c1ccccc1` came in with an IC50 of 700 nM.

In turn, `O=C(O)CCC(Oc1cccc(OCc2ccccc2)c1)c1ccccc1` (stereo not given) displayed an IC50 of 2000 nM.

`N#Cc1ccc(OCc2cccnc2)cc1/C=C(/C(=O)O)c1ccccc1` came in with an IC50 of 150 nM.

`O=C(O)/C(=C/c1cc(OCc2ccsc2)ccc1[N+](=O)[O-])c1ccccc1` returned an IC50 of 500 nM.

Turning to `O=[N+]([O-])c1ccc(OCc2ccsc2)cc1/C=C(/CO)c1ccccc1Cl`, the IC50 came out at 400 nM.

Molecule `O=C(O)/C(=C/c1cc(OCc2ccccc2)ccc1[N+](=O)[O-])c1ccccc1` displayed an IC50 of 600 nM.
